Laboratory results reported in paper PMC4701204 (Chemistry & biology, 2015).
Entries after “also recorded” stand apart in the source; their conditions may differ.

Key:
AML patient cells = assay: Clonogenic survival; assay type: cell-based
Summary of the method: (§1)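 Colony-forming survival of BRCA-deficient and BRCA-proficient leukemia patient cells after test compound or olaparib. Each data point pools cells from 3 different patients. Mean ± s.e.m. of 3 independent experiments.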

MDA-MB-436 cells = assay: γH2AX foci; assay type: cell-based; details: more pronounced in BRCA deficient cells
HR in U20S cells = assay: HR GFP reporter assay; assay type: cell-based
RAD52 = RAD52 (Homo sapiens, UniProt P43351); assay: EMSA with excess ssDNA substrate; assay type: binding; details: 25 μM
Summary of the method: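 RAD52 binding to an excess of Cy3-labelled ssDNA substrate in the presence of 25 μM test compound. Complexes resolved by EMSA on a non-denaturing gel.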

RAD51 = RAD51 (Homo sapiens, UniProt Q06609); assay: Fluorescence polarization; assay type: binding; details: in vitro, FP, 280 nM RAD51, 1 mM ATP
Sequence of RAD51 (Q06609 whole entry, species assumed): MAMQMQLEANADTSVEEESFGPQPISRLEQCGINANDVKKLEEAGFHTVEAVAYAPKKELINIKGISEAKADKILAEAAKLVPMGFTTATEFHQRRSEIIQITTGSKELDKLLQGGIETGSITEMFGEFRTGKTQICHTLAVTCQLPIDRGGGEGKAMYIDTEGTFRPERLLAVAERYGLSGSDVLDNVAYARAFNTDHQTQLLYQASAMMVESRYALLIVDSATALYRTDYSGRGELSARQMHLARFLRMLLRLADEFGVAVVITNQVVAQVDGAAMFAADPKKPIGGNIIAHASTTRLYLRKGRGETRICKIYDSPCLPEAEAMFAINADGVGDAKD
Summary of the method: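 Human RAD51 (280 nM) with 1 mM ATP, 10 nM FAM-labelled ssDNA and varied test compound in pH 7.5 Tris buffer (25 mM NaCl, 0.5 mM MgCl2, 1 mM DTT, 0.01% NP-40, 0.1 mg/mL BSA). Incubated 30 min at room temp, then fluorescence polarization read. Inhibition of ssDNA binding taken from FP.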

[1] = target: T1, RAD52 1-209 undecamer ring (Homo sapiens, UniProt P43351); assay: Native gel electrophoresis of RAD52 1-209 composition; assay type: biochemical
T1 sequence (P43351 1-209): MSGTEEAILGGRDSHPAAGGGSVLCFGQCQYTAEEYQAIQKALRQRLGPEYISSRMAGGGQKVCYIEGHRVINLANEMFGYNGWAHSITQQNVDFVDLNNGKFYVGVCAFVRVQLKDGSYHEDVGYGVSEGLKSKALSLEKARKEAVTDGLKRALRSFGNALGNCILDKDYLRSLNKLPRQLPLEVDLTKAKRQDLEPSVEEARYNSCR

[2] = system: MDA-MB-436 cells complemented with BRCA1; assay: eGFP-RAD52 foci formation after ionizing radiation; assay type: cell-based; details: MDA-MB-436 BRCA1 complemented
Summary of the method: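 BRCA1-complemented MDA-MB-436 cells expressing eGFP-RAD52 were given test compound, then ionizing radiation, with or without IR as control. Nuclei stained with DAPI. Cells with ≥5 eGFP-RAD52 foci counted as percent of total. Mean ± s.e.m. of 3 independent experiments.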

NHEJ in U20S cells = assay: NHEJ GFP reporter assay; assay type: cell-based; details: 5 μM
Summary of the method: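 NHEJ GFP reporter in U2OS cells, run with or without 5 μM test compound. Mean ± s.e.m. of two separate experiments, each in triplicate.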

RAD52-ssDNA complexes = RAD52-ssDNA complexes (Homo sapiens, UniProt P43351); assay: Dissociation of pre-formed RAD52-ssDNA complexes; assay type: binding; details: 30 μM, FP measured 2 min after addition
Summary of the method: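 RAD52–ssDNA complexes pre-formed and equilibrated for 30 min before 30 μM test compound was added. FP read 2 min later against a DNA-only control, with mean ± s.d. of 3 independent experiments. Dissociation was also tested by EMSA on non-denaturing gels.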

RAD52 WT = target: T2, RAD52 WT (Homo sapiens, UniProt P43351); assay: Fluorescence polarization; assay type: binding; details: for Inhibition of RAD52 ssDNA binding: in vitro, Supplementary Fig. 1
T2 sequence (P43351 1-418): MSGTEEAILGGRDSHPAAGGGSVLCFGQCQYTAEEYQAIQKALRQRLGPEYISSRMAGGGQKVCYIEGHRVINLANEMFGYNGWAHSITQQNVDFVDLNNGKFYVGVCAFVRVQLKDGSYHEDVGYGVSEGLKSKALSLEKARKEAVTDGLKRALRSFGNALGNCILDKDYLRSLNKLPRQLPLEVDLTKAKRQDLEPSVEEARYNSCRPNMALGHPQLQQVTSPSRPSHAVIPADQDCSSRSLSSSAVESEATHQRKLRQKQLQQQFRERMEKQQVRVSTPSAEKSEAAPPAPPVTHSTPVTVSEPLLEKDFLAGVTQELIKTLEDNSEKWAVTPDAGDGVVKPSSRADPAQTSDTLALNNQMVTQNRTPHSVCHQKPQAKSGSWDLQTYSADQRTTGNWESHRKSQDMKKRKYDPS

SSA in U20S cells = assay: SSA GFP reporter assay; assay type: cell-based; details: 5 μM
Summary of the method: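 U20S cells carrying an SSA reporter exposed to test compounds at 5 μM. RAD52 siRNA versus scrambled siRNA serves as pathway control, with knockdown checked by western blot. Values are mean ± s.e.m. of triplicates, some from 3 separate experiments; two-tailed Student's t-test.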

[3] = system: VC8 cells (BRCA2 defective); assay: Cell viability / proliferation; assay type: cell-based, Chinese hamster; details: 75 μM 6-OH-dopa
Summary of the method: (§2)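 Each BRCA-deficient line tested alongside its BRCA-proficient counterpart after single-concentration test compound (olaparib or siRNA in some panels). Relative viability reported as mean ± s.e.m. of triplicates, with two-tailed Student's t-test.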

[4] = system: BRCA deficient cells (VC8, HCC1937); assay: Annexin V staining; assay type: cell-based; details: BRCA deficient vs proficient cells
[5] = target: T1, RAD52 1-209 undecamer ring; assay: Light scattering of RAD52 1-209; assay type: biochemical
Summary of the method: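 RAD52 1-209 (purified by a published method) incubated with or without test compound in 1 M or 0.15 M NaCl. Species sizes measured by light scattering. Buffer-only and compound-only controls included.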

ssDNA = assay: Interaction of small molecule with ssDNA; assay type: binding; details: Supplementary Fig. 1
RecA = RecA (Escherichia coli, UniProt P0A7G6); assay: Effect on RecA in vitro; assay type: biochemical; details: Supplementary Fig. 1
Sequence of RecA (P0A7G6 whole entry, species assumed): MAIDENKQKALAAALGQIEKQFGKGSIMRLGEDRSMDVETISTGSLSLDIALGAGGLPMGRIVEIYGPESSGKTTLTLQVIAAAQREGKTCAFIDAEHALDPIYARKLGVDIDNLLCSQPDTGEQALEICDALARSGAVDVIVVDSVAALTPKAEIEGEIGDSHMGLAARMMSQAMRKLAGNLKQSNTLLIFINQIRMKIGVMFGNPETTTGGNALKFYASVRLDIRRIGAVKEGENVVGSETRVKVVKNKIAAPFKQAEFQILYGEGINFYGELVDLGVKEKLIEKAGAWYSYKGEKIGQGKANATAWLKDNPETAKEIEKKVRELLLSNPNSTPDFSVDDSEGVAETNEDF

[6] = system: HCC1937 cells (BRCA1 deficient); assay: Cell viability; assay type: cell-based; details: 5 μM 6-OH-dopa
Summary of the method: as §2

[7] = system: BCR-ABL transformed murine hematopoietic 32Dcl3 cells expressing eGFP-RAD52; assay: eGFP-RAD52 foci formation after cisplatin; assay type: cell-based; details: cisplatin treated 32Dcl3 BCR-ABL cells
Summary of the method: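 Cells expressing eGFP-RAD52 pre-incubated with DMSO or test compound at several concentrations, then treated with cisplatin. Fraction of cells with eGFP-RAD52 foci scored by fluorescence microscopy. Values are mean ± s.e.m. of triplicates; two-tailed Student's t-test.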

[8] = target: RAD52 1-209 (ssDNA binding domain) (Homo sapiens, UniProt P43351); assay: Fluorescence polarization
[9] = system: CAPAN-1 cells (BRCA2 defective); assay: Cell viability / proliferation; assay type: cell-based; details: 10 μM 6-OH-dopa, 20 μM olaparib
Summary of the method: as §2

[10] = system: MDA-MB-436 cells (BRCA1 deficient and BRCA1 complemented); assay: Cell viability; assay type: cell-based; details: for Viability of BRCA1 deficient MDA-MB-436 cells: 3 day time course, 20 μM 6-OH-dopa
Summary of the method: as §2

[11] = system: BRCA deficient and proficient cell lines; assay: Clonogenic survival assay; assay type: cell-based
Summary of the method: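 Clonogenic survival of BRCA-deficient and BRCA-proficient cell lines treated with test compound or olaparib. Mean ± s.e.m. of 3 independent experiments.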

[12] = system: BRCA1 deficient CML patient cells; assay: Clonogenic survival; assay type: cell-based
Summary of the method: as §1

HEK293T cells = assay: eGFP-RAD52 foci formation after ionizing radiation; assay type: cell-based
Summary of the method: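 HEK293T cells expressing eGFP-RAD52 treated with test compound at several concentrations and exposed to ionizing radiation. DAPI-counterstained nuclei imaged, and the percent of cells with ≥ 5 eGFP-RAD52 foci scored. Values are average ± s.e.m. of 3 independent experiments; two-tailed Student's t-test.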

light scattering [13] = target: the molecule itself; assay: light scattering
light scattering [14] = target: the molecule itself; assay: light scattering; remark: listed apart in the source
native gel or EMSA = target: the molecule itself; assay: native gel or EMSA

Molecule: NC(Cc1cc(O)c(O)cc1O)C(=O)O (racemic) [6-OH-dopa, 6-hydroxy-DL-dopa]
- Colony formation by AML patient cells expressing normal levels of BRCA1/2 (AML patient cells): little effects
- DNA damage indicated by γH2AX foci (MDA-MB-436 cells): substantial increase in DNA damage
- Effect on HR when RAD52 was suppressed (HR in U20S cells; RAD52 siRNA): had no effect on HR
- Effect on HR (HR in U20S cells; U20S cells, 5 μM): little or no reduction in HR
- Inhibition of RAD52 in the presence of ~100-fold excess of ssDNA substrate (RAD52): continued to inhibit RAD52
- Effect on RAD51 (RAD51): little or no effect; also recorded: no effect
- Effect on RAD52 1-209 composition [1]: dissociates RAD52 complexes
- eGFP-RAD52 foci [2]: inhibited eGFP-RAD52 foci
- Effect on NHEJ (NHEJ in U20S cells): only slightly inhibited NHEJ
- Dissociation of pre-formed RAD52-ssDNA complexes (RAD52-ssDNA complexes): fully dissociated RAD52-ssDNA complexes
- IC50 (RAD52 WT): 1100 nM
- Percent lower IC50 for RAD52 WT compared to RAD52 1-209 (RAD52 WT): 31%
- Effect on SSA (SSA in U20S cells): consistently inhibited SSA
- Proliferation of VC8 cells [3]: selectively halted the proliferation
- Apoptosis indicated by annexin V staining [4]: specifically increased apoptosis
- Size of RAD52 1-209 species produced ([5]; high salt (1 M NaCl)): 48.3 kDa
- Size of RAD52 1-209 species produced ([5]; low salt (0.15 M NaCl)): 48.3 kDa
- Undecamers (270 kDa) converted into dimers (48.3 kDa) ([5]; low salt (0.15 M NaCl)): 100%
- Interaction with ssDNA (ssDNA): does not interact with ssDNA
- Effect on RecA (RecA): very little effect
- Viability of HCC1937 cells [6]: selectively reduced the viability
- eGFP-RAD52 foci formation [7]: suppressed eGFP-RAD52 foci formation in a dose dependent manner
- IC50 [8]: 1600 nM
- Proliferation of CAPAN-1 cells [9]: selectively halted the proliferation
- Viability of BRCA1 deficient MDA-MB-436 cells [10]: nearly identical reduction in viability
- Viability of BRCA1 deficient MDA-MB-436 cells when RAD52 expression was suppressed ([10]; RAD52 siRNA): lost its ability to significantly reduce the viability
- Clonogenic survival of BRCA deficient cell lines [11]: inhibited the survival
- Clonogenic survival of BRCA proficient cells ([11]; at the given doses): little or no effect
- Survival of BRCA1 deficient CML patient cells [12]: significant reduction in the survival
- eGFP-RAD52 foci (HEK293T cells): decreased the number of eGFP-RAD52 foci in a dose dependent manner

Molecule: NC(Cc1ccccc1O)C(=O)O (racemic) [DL-o-tyrosine, reference compound]
- Effect on RAD52 1-209 composition [1]: had no effect on RAD52 1-209 composition
- Inhibition of RAD52 ssDNA binding (RAD52 WT): failed to inhibit RAD52

Molecule: N[C@H](C(=O)O)[C@H](O)c1ccc(O)c(O)c1 [L-DOPS, reference compound]
- Inhibition of RAD52 ssDNA binding (RAD52 WT): failed to inhibit
- Effect on SSA (SSA in U20S cells): failed to inhibit SSA

Molecule: O=C(c1cc(Cc2n[nH]c(=O)c3ccccc23)ccc1F)N1CCN(C(=O)C2CC2)CC1 [olaparib, reference compound]
- Colony formation by AML patient cells expressing normal levels of BRCA1/2 (AML patient cells): little effects
- Viability of BRCA1 deficient MDA-MB-436 cells [10]: selectively reduced the viability

B1: RAD52 1-209 (RAD52 ssDNA binding domain, residues 1-209) (domain or fragment, human, UniProt P43351 1-209, looked up)
chain: T1 sequence (P43351 1-209)
- stoichiometry N (light scattering [13]): 11
- stoichiometry N (light scattering [14]): 2

B2: RAD52 WT (wild-type, full-length RAD52, Histidine-tagged) (natural protein, human, UniProt P43351 1-418, looked up)
chain: T2 sequence (P43351 1-418)
- stoichiometry N (native gel or EMSA): 14
